This note sets out measurements from ChEMBL document CHEMBL1629550 (Antimicrob Agents Chemother, 2008).

In data set [1] the test system is Listeria monocytogenes. Kind of data set: Antibacterial activity against Listeria monocytogenes EGD-e in BALB/c mouse central nervous system listeriosis model assessed as increase in mouse survival at 50 mg/kg, ip administered 36 hrs postinfection every 12 hrs for 5 days. It is filed as functional. Conditions: route intraperitoneal. In a few lines:
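Female BALB/c mice, 7–8 weeks old, were infected i.v. via the tail vein with 1 × 10^5 EGD-e in 0.5 ml saline. From 36 h they received 50 mg·kg−1 i.p. in isotonic saline (0.1 ml) every 12 h for 5 days, with n = 20. Controls got saline (n = 5). Death was checked twice daily, and survivors were followed 2 months for relapse. Results were plotted as Kaplan-Meier estimates.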

Data set [2] relates to Listeria monocytogenes. The data set can be described thus: Antibacterial activity against Listeria monocytogenes EGD-e in BALB/c mouse central nervous system listeriosis model assessed as increase in mouse survival at 50 mg/kg, ip administered 36 hrs postinfection as single dose. It is filed as functional. Conditions: route intraperitoneal. An outline of the steps: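 Female BALB/c mice, 7–8 weeks old, were infected via the lateral tail vein with 1 × 10^5 EGD-e in 0.5 ml saline. At 36 h they received a single 50 mg·kg−1 i.p. dose in isotonic saline (0.1 ml), with n = 12. Controls got saline (n = 5). Death was checked twice daily from 36 h, and survivors were followed 2 months. Results were plotted as Kaplan-Meier estimates.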

Data set [3] deals with Listeria monocytogenes. Kind of data set: Antibacterial activity against Listeria monocytogenes EGD-e in BALB/c mouse central nervous system listeriosis model assessed as reduction in bacterial count in spleen at 50 mg/kg, ip administered 36 hrs postinfection as single dose measured within 6 hr. It is filed as functional, organism-based. More on the design: dose 50 mg/kg. In a few lines:
(§1)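 Female BALB/c mice (7–8 weeks) were infected i.v. with 1 × 10^5 EGD-e and given one i.p. dose of 50 mg·kg−1 at 36 h; saline was given to controls. Groups of three were sampled at 1, 6, 24 and 48 h. Blood and homogenized liver, spleen and brain were serially diluted 10-fold on BHI agar and counted after 24 h at 37°C. Results are mean ± SE log10 CFU/organ or per ml blood.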

The subject of data set [4] is Listeria monocytogenes. Kind of data set: Antibacterial activity against Listeria monocytogenes EGD-e in BALB/c mouse central nervous system listeriosis model assessed as mouse survival at 50 mg/kg, ip administered 36 hrs postinfection every 12 hrs for 5 days measured after 2 months. It is filed as functional, organism-based. Also on record: dose 50 mg/kg. In a few lines:
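BALB/c females were infected i.v. with 1 × 10^5 EGD-e. Starting 36 h after infection, they were dosed i.p. at 50 mg·kg−1 every 12 h for 5 days (n = 20); saline controls n = 5. Deaths were checked twice daily from 36 h post-infection. Survivors were followed for 2 months for relapse, and survival was analysed by Kaplan-Meier.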

Data set [5] has as its system Listeria monocytogenes. The data set can be described thus: Antibacterial activity against Listeria monocytogenes EGD-e in BALB/c mouse central nervous system listeriosis model assessed as log reduction in bacterial CFU per ml of blood at 50 mg/kg, ip administered 36 hrs postinfection as single dose measured within 1 hr. It is filed as functional. To be noted: route intraperitoneal. In a few lines:
as §1

Data set [6] has as its system Listeria monocytogenes. Kind of data set: Antibacterial activity against Listeria monocytogenes EGD-e in BALB/c mouse central nervous system listeriosis model assessed as reduction in bacterial count in liver at 50 mg/kg, ip administered 36 hrs postinfection as single dose measured within 6 hr. It is filed as functional, organism-based. Also on record: dose 50 mg/kg. In a few lines:
as §1

Data set [7] in a line: AUC (24 hrs) in plasma in Listeria monocytogenes EGD-e infected BALB/c mouse central nervous system listeriosis model at 50 mg/kg, ip administered 36 hrs postinfection as single dose. It is filed as ADME, organism-based. More on the design: time < 24 hr, dose 50 mg/kg, route intraperitoneal. An outline of the steps: (§2)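 Female BALB/c mice, 7–8 weeks old, were infected i.v. via the tail vein with 1 × 10^5 EGD-e. At 36 h they received one i.p. dose of 50 mg·kg−1 in isotonic saline. Groups of six were killed at 0–480 min. Blood-cleared brain homogenate and plasma were deproteinized with acetonitrile, with ciprofloxacin as internal standard, and analysed by reverse-phase HPLC with fluorescence detection (ex 290/em 550 nm). Cmax was read from the curves; AUC24 was calculated by the trapezoidal rule.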

Data set [8] in a line: Cmax in plasma in Listeria monocytogenes EGD-e infected BALB/c mouse central nervous system listeriosis model at 50 mg/kg, ip administered 36 hrs postinfection as single dose. It is filed as ADME, organism-based. Also on record: dose 50 mg/kg, route intraperitoneal. In a few lines: as §2
Data set [9] has as its system Listeria monocytogenes. Kind of data set: Antibacterial activity against Listeria monocytogenes EGD-e in BALB/c mouse central nervous system listeriosis model assessed as reduction in bacterial count in spleen at 50 mg/kg, ip administered 36 hrs postinfection as single dose measured within 1 hr. It is filed as functional, organism-based. More on the design: dose 50 mg/kg. In a few lines:
as §1

For data set [10], the system named is Listeria monocytogenes. Kind of data set: Antibacterial activity against Listeria monocytogenes EGD-e in BALB/c mouse central nervous system listeriosis model assessed as reduction in bacterial count in liver at 50 mg/kg, ip administered 36 hrs postinfection as single dose measured within 1 hr. It is filed as functional, organism-based. Also on record: dose 50 mg/kg. An outline of the steps: as §1

Active and inactive are the calls of the source. No cut-off for these calls is given here.

Consider `CC1(C)S[C@@H]2[C@H](NC(=O)[C@H](N)c3ccc(O)cc3)C(=O)N2[C@H]1C(=O)O` [AMOXICILLIN], for which the Activity with Listeria monocytogenes [1] is on record as 75%. The Time in the data set on Listeria monocytogenes [2] was 12 h. In addition, the result in the data set with Listeria monocytogenes [3], in the data set with Listeria monocytogenes [4] and in the data set on Listeria monocytogenes [6] was Active. In addition, the FC with Listeria monocytogenes [5] turned out to be 1.
As usually defined, the AUC is the area under the concentration-time curve, a measure of exposure. Low readings indicate less exposure, high ones more exposure. Broadly, the Cmax is the maximum level reached in the sampled fluid or tissue. As for `COc1c(N2C[C@@H]3CCCN[C@@H]3C2)c(F)cc2c(=O)c(C(=O)O)cn(C3CC3)c12` [MOXIFLOXACIN], the Activity with Listeria monocytogenes [1] is 100%. Moreover, the Time in the data set on Listeria monocytogenes [2] was 24 h. This compound showed an area under the curve (AUC) at 24 h in data set [7] of 27100 ng·h/mL. The Cmax in data set [8] came out at 17300 ng/mL. Further, the result with Listeria monocytogenes [4], with Listeria monocytogenes [9] and in the data set with Listeria monocytogenes [10] was Active.
